{"source": "paper PMC3033481", "about": "(Journal of the American Chemical Society, 2011)", "key": {"[1]": {"tested_on": "BrdU+ cells in the hippocampal dentate gyrus", "experiment": "In vivo neurogenesis", "parameters": "species or system C57BL/J6 mice", "conditions": "for proneurogenic activity (BrdU+ cells in dentate gyrus), in words: 10 μM solution infused ICV, 12 μL/day, 7 days, live mice", "outline": "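Adult (12-week-old) wild-type C57BL/J6 mice, 4 per compound. Test compound solutions (10–0.01 μM) delivered by osmotic minipump into the left lateral ventricle at 12 μL/day for 7 days; the vehicle was artificial CSF. BrdU+ cells counted in SGZ/dentate gyrus of the contralateral hemisphere, every fifth 40 μm section, normalized to dentate volume. Mean ± SEM.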"}, "[2]": {"tested_on": "neurogenesis in the dentate gyrus", "conditions": "rats, cited from earlier work"}, "hERG channel": {"target": "hERG channel (Homo sapiens, UniProt Q12809)", "sequence (Q12809 whole entry)": "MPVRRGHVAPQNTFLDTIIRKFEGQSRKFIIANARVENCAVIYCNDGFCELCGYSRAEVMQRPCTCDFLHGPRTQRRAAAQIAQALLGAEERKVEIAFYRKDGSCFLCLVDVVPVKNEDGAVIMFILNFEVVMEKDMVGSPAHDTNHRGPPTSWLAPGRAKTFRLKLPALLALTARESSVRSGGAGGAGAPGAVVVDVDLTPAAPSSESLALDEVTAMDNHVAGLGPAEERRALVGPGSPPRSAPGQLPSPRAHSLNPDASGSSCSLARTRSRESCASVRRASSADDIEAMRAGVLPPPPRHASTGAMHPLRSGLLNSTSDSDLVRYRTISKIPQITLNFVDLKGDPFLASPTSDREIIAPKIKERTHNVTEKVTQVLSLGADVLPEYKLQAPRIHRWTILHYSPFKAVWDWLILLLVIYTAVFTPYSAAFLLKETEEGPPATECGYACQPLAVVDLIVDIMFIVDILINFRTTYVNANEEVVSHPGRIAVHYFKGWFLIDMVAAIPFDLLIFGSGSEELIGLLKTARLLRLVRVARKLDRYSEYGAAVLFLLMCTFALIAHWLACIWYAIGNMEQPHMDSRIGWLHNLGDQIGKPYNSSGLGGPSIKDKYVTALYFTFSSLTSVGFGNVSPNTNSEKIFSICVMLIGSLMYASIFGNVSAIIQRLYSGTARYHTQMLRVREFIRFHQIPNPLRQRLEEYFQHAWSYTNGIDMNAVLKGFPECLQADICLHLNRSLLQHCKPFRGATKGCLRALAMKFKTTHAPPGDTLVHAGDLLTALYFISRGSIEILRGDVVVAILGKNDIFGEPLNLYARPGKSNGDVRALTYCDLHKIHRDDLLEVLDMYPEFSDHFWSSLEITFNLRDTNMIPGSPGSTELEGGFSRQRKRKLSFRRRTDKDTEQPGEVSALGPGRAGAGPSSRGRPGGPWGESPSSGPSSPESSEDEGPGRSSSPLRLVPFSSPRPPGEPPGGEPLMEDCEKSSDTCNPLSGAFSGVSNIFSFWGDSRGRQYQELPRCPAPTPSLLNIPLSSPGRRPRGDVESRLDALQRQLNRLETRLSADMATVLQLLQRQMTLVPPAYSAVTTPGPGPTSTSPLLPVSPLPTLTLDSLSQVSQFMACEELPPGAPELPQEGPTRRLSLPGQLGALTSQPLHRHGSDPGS"}, "HeLa cells": {"tested_on": "HeLa cells", "experiment": "Cell viability assay", "format": "cell-based"}, "neurogenesis": {"tested_on": "neurogenesis", "conditions": "cited from earlier work"}, "[3]": {"tested_on": "dentate gyrus in mice deficient in the npas3 gene", "conditions": "cited from earlier work"}, "[4]": {"tested_on": "embryonic, weaning or adult mice", "conditions": "mouse, in vivo; cited from earlier work"}, "histamine H2 receptor": {"target": "histamine H2 receptor (Homo sapiens, UniProt P25021)", "sequence (P25021 whole entry)": "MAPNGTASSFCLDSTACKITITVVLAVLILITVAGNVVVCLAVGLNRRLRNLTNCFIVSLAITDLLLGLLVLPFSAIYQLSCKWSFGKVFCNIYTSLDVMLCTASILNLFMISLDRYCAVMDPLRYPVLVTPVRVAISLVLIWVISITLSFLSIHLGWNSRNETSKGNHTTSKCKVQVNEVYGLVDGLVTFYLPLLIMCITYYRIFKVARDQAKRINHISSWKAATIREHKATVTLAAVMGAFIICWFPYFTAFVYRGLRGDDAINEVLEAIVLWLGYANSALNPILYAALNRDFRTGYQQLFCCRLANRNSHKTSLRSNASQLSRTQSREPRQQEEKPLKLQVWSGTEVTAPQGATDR", "experiment": "Histamine H2 competition binding assay", "conditions": "for Histamine H2 binding (% displacement @ 10 μM): displacement of [125I]aminopotentidine (0.1 nM) with 10 μM drug"}, "neural precursor cells": {"tested_on": "neural precursor cells", "conditions": "time-course experiments; cited from earlier work"}, "[5]": {"conditions": "mouse, in vivo, cited from earlier work"}, "[6]": {"tested_on": "BrdU+ cells in the hippocampal dentate gyrus", "conditions": "cited from earlier work"}}, "note": "Entries after “also recorded” stand apart in the source; their conditions may differ.", "data": [{"molecule": "OC(CNc1ccccc1)Cn1c2ccc(Cl)cc2c2cc(Cl)ccc21", "note": "(centres unmarked) [Compound 1]", "values": [{"measurement": "proneurogenic activity (BrdU+ cells in dentate gyrus), in words", "setting": "[1]", "value": "did not appear active"}]}, {"molecule": "OC(CNc1ccccc1)Cn1c2ccccc2c2ccccc21", "note": "(centres unmarked) [Compound 2]", "values": [{"measurement": "proneurogenic activity (BrdU+ cells in dentate gyrus), in words", "setting": "[1]", "value": "did not appear active"}]}, {"molecule": "CCOc1ccc(NCC(O)Cn2c3ccc(Br)cc3c3cc(Br)ccc32)cc1", "note": "(centres unmarked) [Compound 4-OEt]", "values": [{"measurement": "proneurogenic activity (BrdU+ cells in dentate gyrus), in words", "setting": "[1]", "value": "highly active"}]}, {"molecule": "COc1cccc(NCC(O)Cn2c3ccc(Br)cc3c3cc(Br)ccc32)c1", "note": "(centres unmarked) [Compound 7]", "values": [{"measurement": "proneurogenic activity (BrdU+ cells in dentate gyrus), in words", "setting": "[1]", "value": "well tolerated; also recorded: little effect on activity"}, {"measurement": "difference in activity between the two enantiomers", "setting": "[1]; enantiomeric pairs tested, same enantiomer more active in all three cases", "value": "significant difference in activity"}]}, {"molecule": "COc1ccc(NCC(O)Cn2c3ccc(Br)cc3c3cc(Br)ccc32)cc1", "note": "(centres unmarked) [Compound 8]", "values": [{"measurement": "proneurogenic activity (BrdU+ cells in dentate gyrus), in words", "setting": "[1]", "value": "well tolerated; also recorded: highly active"}]}, {"molecule": "OC(CNc1ccccc1)Cn1c2ccc(Cl)cc2c2cc(Cl)ccc21", "note": "(centres unmarked) [Compound 17]", "values": [{"measurement": "proneurogenic activity (BrdU+ cells in dentate gyrus), in words", "setting": "[1]", "value": "little activity"}]}, {"molecule": "CCOc1cccc(NCC(O)Cn2c3ccc(Br)cc3c3cc(Br)ccc32)c1", "note": "(centres unmarked) [Compound 21]", "values": [{"measurement": "proneurogenic activity (BrdU+ cells in dentate gyrus), in words", "setting": "[1]", "value": "essentially abrogated activity"}]}, {"molecule": "[N-]=[N+]=Nc1cccc(NCC(O)Cn2c3ccc(Br)cc3c3cc(Br)ccc32)c1", "note": "(centres unmarked) [Compound 22]", "values": [{"measurement": "proneurogenic activity (BrdU+ cells in dentate gyrus), in words", "setting": "[1]", "value": "substantially decreased activity"}]}, {"molecule": "[N-]=[N+]=Nc1ccc(NCC(O)Cn2c3ccc(Br)cc3c3cc(Br)ccc32)cc1", "note": "(centres unmarked) [Compound 23]", "values": [{"measurement": "proneurogenic activity (BrdU+ cells in dentate gyrus), in words", "setting": "[1]", "value": "highly active"}]}, {"molecule": "FC(CNc1ccccc1)Cn1c2ccc(Br)cc2c2cc(Br)ccc21", "note": "(centres unmarked) [Compound 52]", "values": [{"measurement": "proneurogenic activity (BrdU+ cells in dentate gyrus), in words", "setting": "[1]", "value": "gains little from fluorination"}]}, {"molecule": "COc1ccc(NCC(F)Cn2c3ccc(Br)cc3c3cc(Br)ccc32)cc1", "note": "(centres unmarked) [Compound 54]", "values": [{"measurement": "proneurogenic activity (BrdU+ cells in dentate gyrus), in words", "setting": "[1]", "value": "improved by fluorination"}]}, {"molecule": "OC(CNc1ccccc1)Cn1c2ccc(Br)cc2c2cc(Br)ccc21", "note": "(centres unmarked) [Compound P7C3]", "values": [{"measurement": "Half life in cell culture, Mouse hepatocytes", "setting": "mouse hepatocytes", "value": ">4", "unit": "h"}, {"measurement": "cognitive capacity", "setting": "[2]; as a function of terminal aging", "value": "preserved cognitive capacity"}, {"measurement": "neurogenesis in the dentate gyrus", "setting": "[2]; terminal aging", "value": "enhanced neurogenesis in the dentate gyrus"}, {"measurement": "neuron cell death", "setting": "[2]; terminal aging", "value": "impeded neuron cell death"}, {"measurement": "hERG binding (% displacement @ 10 μM)", "setting": "hERG channel", "value": 92, "unit": "% displacement"}, {"measurement": "GI50", "setting": "HeLa cells", "value": 5.1, "unit": "µM"}, {"measurement": "neurogenesis activity, oral dose 1 mg/kg", "setting": "neurogenesis; oral dose 1 mg/kg", "value": "measurable activity"}, {"measurement": "neurogenesis activity, oral dose 5 mg/kg", "setting": "neurogenesis; oral dose of 5 mg/kg", "value": "maximal neurogenesis activity"}, {"measurement": "structure and function of the dentate gyrus", "setting": "[3]", "value": "repair the structure and function of the dentate gyrus"}, {"measurement": "toxicity to mice", "setting": "[4]", "value": "not toxic"}, {"measurement": "Histamine H2 binding, in words", "setting": "histamine H2 receptor; 10 μM drug", "value": "modest binding"}, {"measurement": "Histamine H2 binding (% displacement @ 10 μM)", "setting": "histamine H2 receptor", "value": 63, "unit": "% displacement"}, {"measurement": "Half life in cell culture, Human hepatocytes", "setting": "human hepatocytes", "value": ">4", "unit": "h"}, {"measurement": "proliferation of neural precursor cells", "setting": "neural precursor cells", "value": "does not stimulate proliferation"}, {"measurement": "AUC brain: AUC plasma ratio", "setting": "[5]; po", "value": 3.7}, {"measurement": "oral availability, in words", "setting": "[5]", "value": "orally available"}, {"measurement": "neurogenesis activity, 1 μM solution", "setting": "[6]; 1 μM solution infused ICV, 12 μL/day for 7 days", "value": "maintains activity"}, {"measurement": "number of BrdU+ cells relative to mice treated with vehicle alone", "setting": "[6]; 10 μM ICV, 7 days, vehicle artificial CSF, similar number as FGF-2", "value": "approximately twice"}]}, {"molecule": "Cc1ccc2c(c1)c1c(n2CCc2ccc(C)nc2)CCN(C)C1", "note": "[dimebon, reference compound]", "values": [{"measurement": "proneurogenic activity (BrdU+ cells in dentate gyrus), in words", "setting": "[1]", "value": "active in our neurogenesis assay, but substantially less so than P7C3"}, {"measurement": "Histamine H2 binding (% displacement @ 10 μM)", "setting": "histamine H2 receptor", "value": 99, "unit": "% displacement"}]}]}
